# Screens: PubChem BioAssay, The Scripps Research Institute Molecular Screening Center
# NPY-Y2 antag – antagonists of human neuropeptide Y receptor Y2 | P49146 | inhibition, % at 2.7 µM | 140,000 compounds, 0.99% hits | NPY-Y2 expressing cells, antagonist mode | AID 793; in the data active means inhibition above about 17%;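 further: 0% = vehicle with agonist challenge and 100% = reference antagonist with challenge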
# NPY-Y1 PAM-ag – potentiates or activates human NPY-Y1 receptor. activation, % at 3.6 µM. 220,000 compounds, 0.37% hits. NPY-Y1 expressing cells, potentiator/agonist activation. AID 1304; in the data active means activation above about 33%, passing the limit was not always enough;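 further: cells stimulated with NPY at EC10 then isoproterenol at EC100; 0% = low agonist plus stimulus and 100% = saturating agonist plus stimulus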
# Target sequence (P25929 whole entry, looked up): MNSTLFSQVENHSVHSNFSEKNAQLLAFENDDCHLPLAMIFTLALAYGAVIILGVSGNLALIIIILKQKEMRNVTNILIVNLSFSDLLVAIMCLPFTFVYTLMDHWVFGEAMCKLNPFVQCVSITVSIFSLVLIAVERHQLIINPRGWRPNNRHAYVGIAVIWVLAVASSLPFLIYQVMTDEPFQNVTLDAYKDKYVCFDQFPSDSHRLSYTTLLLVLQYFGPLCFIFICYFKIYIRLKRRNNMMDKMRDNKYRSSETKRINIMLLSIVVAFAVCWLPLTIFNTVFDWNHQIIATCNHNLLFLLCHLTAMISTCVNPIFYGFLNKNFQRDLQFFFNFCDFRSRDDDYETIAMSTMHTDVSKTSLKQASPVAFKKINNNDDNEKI
# NPY2 pot ag – potentiates or activates human NPY-Y2 receptor. P49146. cells expressing NPY-Y2, potentiator/agonist read-out. activation, % at 3.6 µM. 220,000 compounds, 0.45% hits; in the data active means activation above about 27%;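 further: cells stimulated with NPY near EC25 plus isoproterenol at EC100; 0% = vehicle plus submaximal agonist and 100% = vehicle plus saturating agonist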
# NPY-Y1 antag – NPY-Y1 (human) receptor antagonism; HEK293-CNG Y1 cells, membrane potential fluorescence; NPY at EC95, then isoproterenol; 200,000 compounds, 1% hits; inhibition, % at 3.6 µM;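 active means inhibition above the campaign mean inhibition of all tested compounds plus 3 SD, cut at about 20% in these data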;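 further: 0% = DMSO wells given NPY plus isoproterenol and 100% = isoproterenol alone without NPY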
#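 Benchmarks – high control isoproterenol alone, low control NPY with isoproterenol · Material – HEK293 Y1/CNG channel cell line · Times – dye 3 h, compound 60 min room temperature, stimulation 45 min · Probe or stimulus – NPY (25 nM), isoproterenol (1 µM), Ro 20-1724 (25 µM) · Evaluation – % inhibition of NPY effect · Signal – fluorescence, membrane potential probe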
# NPY-Y2 pot conf – confirmation of human NPY-Y2 receptor potentiators or agonists | activation, % at 3.6 µM | cell-based NPY-Y2 potentiator/agonist assay | shares compounds with NPY2 pot ag | 450 compounds, 20% hits; in the data active means activation above about 33%
# NPY-Y1 potentiator – potentiates or activates NPY-Y1, counter-screen for NPY-Y2 hits | shares compounds with NPY2 pot ag | Y1 HEK293-CNG cells, membrane potential fluorescence | activation, % at 3.6 µM | 450 compounds, 20% hits | AID 1651; in the data active means activation above about 45%;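 further: cells stimulated with submaximal NPY then isoproterenol with phosphodiesterase inhibitor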
# NPY-Y1 agonist 2 – activates human NPY-Y1, counter-screen for NPY-Y2 potentiators; activation, % at 3.6 µM; HEK293 Y1-CNGC, membrane potential fluorescence, agonism; 450 compounds, 37% hits; AID 1702; shares compounds with NPY2 pot ag;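 active means activation above the mean of DMSO-only control wells plus 3 SD, cut at about 18% in these data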;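 further: cells stimulated with 1 µM isoproterenol plus the PDE inhibitor Ro 20-1724; 0% = isoproterenol with DMSO and no NPY and 100% = 40 nM NPY; Y1 agonists lower the membrane potential dye signal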
# CNGC inh – counter-screen for NPY-Y2 potentiators: inhibitors of CNG channel activity | 450 compounds, 32% hits | HEK293-CNG parental, isoproterenol cAMP, membrane potential fluorescence | shares compounds with NPY2 pot ag | inhibition, % at 3.6 µM;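 active means inhibition above the control-well mean plus 3 SD of those wells, cut at about 22% in these data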;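 further: 0% = DMSO with isoproterenol and 100% = DMSO without isoproterenol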
# Y2 agonist ctr – activates human NPY-Y2 receptor in potentiator counter-screen | shares compounds with NPY2 pot ag | HEK293 Y2/CNGC cells, membrane potential fluorescence, agonist mode | activation, % at 3.6 µM | 450 compounds, 56% hits | AID 1710;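 active means activation above the mean of solvent-only control wells plus 3 SD, cut at about 10% in these data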;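 further: cells stimulated by isoproterenol with no NPY added so direct agonism is tested; 0% = DMSO with isoproterenol alone and 100% = NPY at EC100 plus isoproterenol; agonism lowers probe fluorescence through less cAMP and CNG channel opening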
# * = called active by the depositor; . = not tested or not shown. Only some compounds are listed: those with a hit (about 1.8% of all), similar ones and a draw of the others.
SMILES,NPY-Y2 antag,NPY-Y1 PAM-ag,NPY2 pot ag,NPY-Y1 antag,NPY-Y2 pot conf,NPY-Y1 potentiator,NPY-Y1 agonist 2,CNGC inh,Y2 agonist ctr
CC(C)C(c1nnnn1C1CCCCC1)N1CCc2ccccc21 (configuration not stated),8,2,59*,9,-2,-2,10,-4,7
CC(C)c1ccc(NS(=O)(=O)c2ccc3[nH]cc(C(=O)N4CCC(C(N)=O)CC4)c(=O)c3c2)cc1,-4,21,39*,-11,16,32,18*,14,12*
Cc1cccc(COCC(CC(C)C)N2CCN(C(=O)c3ccc(C(F)(F)F)cc3)CCC2=O)c1 (configuration not stated),14,-23,-4,13,.,.,.,.,.
CCOC(=O)C1=C(Cn2cnc3ccccc32)NC(=O)NC1c1cc(C)ccc1C (configuration not stated),8,11,33*,1,20,23,20*,23*,23*
Cn1c(N)c(C(=O)N/N=C/c2ccccc2)sc1=S,.,43,40*,.,25,33,23*,33*,17*
O=C(c1ccc(F)cc1F)C1CCN(c2ccc([N+](=O)[O-])cn2)CC1,.,31,46*,.,8,-4,8,8,12*
OC(COc1ccc(-c2ccccc2)cc1)CN1CCOCC1 (configuration not stated),.,10,56*,3,-5,-11,3,2,2
CCc1c(C)nc2ncnn2c1N1CCC(C(=O)Nc2cccc(C(C)=O)c2)CC1,2,-9,11,0,.,.,.,.,.
Cc1ccc2cc(CN(CCN3CCCC3)C(=O)Nc3ccccc3)c(=O)[nH]c2c1C,6,-32,-31,15,.,.,.,.,.
N#Cc1c(NC(=O)C2CC(c3ccccc3Cl)=NO2)sc2c1CCC2 (configuration not stated),15,-34,-26,8,.,.,.,.,.
Cc1ccccc1OCC(O)CN1CCC(C)CC1 (configuration not stated),.,31,37*,-4,21,34,19*,3,42*
CC1CCCC(NCC(=O)Nc2ccc(C(N)=O)cc2)C1C (configuration not stated),.,8,-5,7,.,.,.,.,.
CC[C@@H](C(=O)n1nc(C)cc1C)[C@H](NS(=O)(=O)c1ccc(C)cc1)c1ccccc1,-1,-7,-5,-11,.,.,.,.,.
COc1ccccc1-c1nnc(SCC(=O)Nc2ccc(S(N)(=O)=O)cc2)n1N,.,24,4,.,.,.,.,.,.
CCOC(=O)c1[nH]c(=O)[nH]c1COC(=O)c1cc2ccccc2o1,5,-8,8,3,.,.,.,.,.
COCCCNC(=O)c1c[nH]c2ccc(S(=O)(=O)N3CCc4ccccc43)cc2c1=O,.,12,33*,0,14,8,-3,1,13*
COc1ccc(-c2nc(C#N)c(NCCCN(C)C)o2)cc1OC,-2,-9,4,1,.,.,.,.,.
O=C(O)c1ccccc1C(=O)Nc1ccccc1,2,10,13,-1,.,.,.,.,.
CCn1c(SCC(=O)NCc2ccccc2)nc2nc3c(cc2c1=O)CCCC3,.,0,-13,2,.,.,.,.,.
Cc1ccc(NC(=O)CCCc2nc3ccccc3s2)c(O)c1,.,-45,-35,2,.,.,.,.,.
COc1ccc(N=c2cc(-c3ccc(OC)cc3)oc3ccccc23)cc1,3,31,30*,-2,52*,74*,61*,53*,54*
CNc1nc(N)c(C(=O)C23CC4CC(CC(C4)C2)C3)s1,.,27,31*,-6,11,17,14,12,2
Cc1nn(-c2ccccc2)c2sc(C(=O)NC3CC3)cc12,0,-6,45*,0,-5,-3,4,1,0
O=C(NC1CCCCC1)C(c1ccc2ncccc2c1)N(Cc1ccc2c(c1)OCO2)C(=O)c1ccc2c(c1)OCCO2 (configuration not stated),5,-13,-7,3,.,.,.,.,.
Cc1ccc(C(=O)NC2CCc3ccccc3C2=O)cc1 (configuration not stated),.,11,5,4,.,.,.,.,.
SMILES,NPY-Y2 antag,NPY-Y1 PAM-ag,NPY2 pot ag,NPY-Y1 antag,NPY-Y2 pot conf,NPY-Y1 potentiator,NPY-Y1 agonist 2,CNGC inh,Y2 agonist ctr
CCN(CC(=O)NCc1ccc(F)cc1)C(=O)/C=C/c1cccs1,.,-5,9,-1,.,.,.,.,.
COc1ccc(C)cc1NC(=O)COC(=O)c1c(C)noc1C,1,-5,0,3,.,.,.,.,.
COC(=O)c1ccccc1NC(=O)/C=C/c1ccco1,-3,26,33*,-7,41*,50*,56*,35*,48*
CN(C)c1cccc2c1C(=O)c1ccccc1C2=O,-6,17,33*,-5,34*,42,26*,26*,29*
CCO[C@@H]1OC(C(=O)O)=C[C@H](c2ccc(Br)cc2)[C@H]1CCCO,.,5,-7,-2,.,.,.,.,.
Cc1nn(Cc2ccc(Cl)cc2)c(C)c1NC(=O)CSc1n[nH]c(C)c1[N+](=O)[O-],1,9,29*,-4,13,16,16,19,27*
CN(C)NC(=S)NC1(C)CCS(=O)(=O)C1 (configuration not stated),.,13,10,.,.,.,.,.,.
O=C(CSc1nccc(=O)[nH]1)NCc1ccc(Cl)cc1,.,0,10,4,.,.,.,.,.
O=c1[nH]cc(COCC(F)CCl)c(=O)[nH]1 (configuration not stated),.,-6,93*,.,-3,2,3,10,7
CN(C)c1ccc(C(=O)OCc2ccccc2)cc1,8,-31,-17,7,.,.,.,.,.
Cc1ccc2nc3c(cc(C(N)=S)c(=N)n3CCCOC(C)C)c(=O)n2c1,-1,5,7,-2,.,.,.,.,.
CC(C)C(O)(C#CCN1CCCC1)c1ccccc1 (configuration not stated),0,5,102*,4,-6,-11,-6,-4,1
CCN1C(=O)C2(C(C#N)=C(N)Oc3n[nH]c(-c4ccc(Cl)cc4)c32)c2ccccc21 (configuration not stated),5,31,39*,-7,44*,58*,51*,24*,36*
